According to ChEMBL document CHEMBL1122317, “Role of substrate lipophilicity on the N-demethylation and type I binding of 3-O-alkylmorphine analogues” (J Med Chem, 1983):

Experiments:
Type in all cases: ADME
[1] = Maximum optimal dose expressed as OD max X 10e-(2/3) mg
Outline: (§1)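 Type I difference spectra recorded at 350–500 nm in washed liver microsomes from fed, untreated 180–250 g male CD rats, 3 mg protein/mL in 0.15 M KCl-0.05 M Tris. Split-beam cuvettes were warmed to 37 °C for 5 min, then substrate added stepwise to the sample side and buffer to the reference. Ks came from double-reciprocal plots of the 390–420 nm absorbance difference. Triplicate determinations.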

[2] = Spectral dissociation constant of the compound.; conditions: read-out: Ks; outline: as §1
[3] = Vmax value in N-demethylation.
Outline: (§2)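 Male CD rat hepatic microsomes (1 mg protein/mL) in 0.15 M KCl-0.05 M Tris with 5 mM MgCl2 and an NADPH-generating system (0.33 mM NADP, 5.5 mM glucose 6-phosphate, 0.67 U/mL G6PDH). Incubated in air for 10 min at 37 °C. Formaldehyde measured colorimetrically with acetylacetone at 412 nm, correcting for substrate-free blanks. Km and Vmax taken from triplicates at 11 substrate concentrations.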

[4] = Michaelis constant in O-dealkylation.
Outline: (§3)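 Octyl[6-3H]morphine N- and O-dealkylation assayed radiometrically in rat liver microsomes (1 mg protein/mL). Triplicate 20-min incubations used eight substrate concentrations from 0.1 to 1.0 mM. Reactions were stopped with acetone and extracted, then metabolites were located by UV, scraped and counted by scintillation. Km and Vmax came from Lineweaver-Burk plots, averaged over three separate studies.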

[5] = Michaelis constant in N-demethylation.; outline: as §2
[6] = Vmax value in O-dealkylation.; outline: as §3
[7] = Rate of ethylmorphine N-demethylase in the presence of various concentrations (uM) at 2000 uM concentration.
Outline: (§4)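 2 mM 3-O-ethylmorphine was N-demethylated for 10 min at 37 °C by male CD rat liver microsomes (1 mg protein/mL) with an NADPH-generating system, with 0, 20, 200 or 2000 μM added decyl or dodecyl analogue. Formaldehyde was read colorimetrically at 412 nm. Rate is nmol/min/mg protein, from triplicate incubations.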

[8] = Rate of ethylmorphine N-demethylase in the presence of various concentrations (uM) at 200 uM concentration.; outline: as §4
[9] = Rate of ethylmorphine N-demethylase in the presence of various concentrations (uM) at 0 uM concentration.; outline: as §4
[10] = Rate of ethylmorphine N-demethylase in the presence of various concentrations (uM) at 20 uM concentration.; outline: as §4
[11] = Maximum optimal dose expressed as OD max X 10e-(2/3) mg; ND = no detectable binding spectra.; outline: as §1
[12] = Spectral dissociation constant of the compound; ND = no detectable binding spectra.; outline: as §1

CCCCCOc1ccc2c3c1OC1C(O)C=CC4C(C2)N(C)CCC341.Cl (configuration not stated)
OD max [1]: 2 mg | Kd [2]: 14.6 µM

COc1ccc2c3c1O[C@H]1[C@@H](O)C=C[C@H]4[C@@H](C2)N(C)CC[C@@]341.O=S(=O)(O)O
OD max [1]: 1.85 mg

CCCCCCCCOc1ccc2c3c1OC1C(O)C=CC4C(C2)N(C)CCC341.Cl (configuration not stated)
Vmax [3]: 1.98 nM/min | Km [4]: 125 µM | Km [5]: 67 µM | Vmax [6]: 3.57 nM/min | OD max [1]: 2.1 mg | Kd [2]: 8.8 µM

CCCCCCCOc1ccc2c3c1OC1C(O)C=CC4C(C2)N(C)CCC341.Cl (configuration not stated)
OD max [1]: 1.8 mg | Kd [2]: 11.4 µM

CCCCOc1ccc2c3c1OC1C(O)C=CC4C(C2)N(C)CCC341.Cl (configuration not stated)
OD max [1]: 2.06 mg | Kd [2]: 18.1 µM

CCCCCCCCCCCCOc1ccc2c3c1OC1C(O)C=CC4C(C2)N(C)CCC341.Cl (configuration not stated)
Rate [7]: 9.06 nM/min | Rate [8]: 8.98 nM/min | Rate [9]: 8.92 nM/min | Rate [10]: 8.81 nM/min | OD max [11]: No detectable binding spectra | Ks [12]: No detectable binding spectra

CCOc1ccc2c3c1OC1C(O)C=CC4C(C2)N(C)CCC341.Cl (configuration not stated)
Vmax [3]: 9.31 nM/min | Km [4]: 55 µM | Km [5]: 245 µM | Vmax [6]: 1.86 nM/min | OD max [1]: 1.9 mg | Kd [2]: 29.1 µM

CCCCCCCCCCOc1ccc2c3c1OC1C(O)C=CC4C(C2)N(C)CCC341.Cl (configuration not stated)
Rate [7]: 9.22 nM/min | Rate [8]: 9.12 nM/min | Rate [9]: 9.11 nM/min | Rate [10]: 8.92 nM/min | OD max [11]: No detectable binding spectra | Ks [12]: No detectable binding spectra

CCCCCCOc1ccc2c3c1OC1C(O)C=CC4C(C2)N(C)CCC341.Cl (configuration not stated)
OD max [1]: 1.9 mg | Kd [2]: 12.8 µM

CCCCCCCCCOc1ccc2c3c1OC1C(O)C=CC4C(C2)N(C)CCC341.Cl (configuration not stated)
OD max [1]: 2.15 mg | Kd [2]: 7.6 µM

CCCOc1ccc2c3c1OC1C(O)C=CC4C(C2)N(C)CCC341.Cl (configuration not stated)
OD max [1]: 1.8 mg | Kd [2]: 28.4 µM
